Measurements from different studies.
Lines come from different studies, so protocols differ.
Target: SRSF protein kinase 1 (SRPK1, Homo sapiens, UniProt Q96SB4)

| Structure (SMILES) | observed | method | concentration | remaining binding [%] |
| --- | --- | --- | --- | --- |
| CC1CCCN1c1nccc(-c2cnn3ncccc23)n1 (stereo not drawn) | binding | – | 1 µM | 94 |
| CNC(=O)Nc1ccc2c(c1)[C@@]1(CC2)OC(=O)N(CC(=O)N(Cc2ccc(F)cc2)[C@@H](C)C(F)(F)F)C1=O | cell-free assay | competition with immobilised ligand | 1 µM | 100 |
| Cc1cnc(Nc2ccc(C(=O)N3CCC(N4CCCC4)CC3)cc2)nc1-c1cc2ccccc2s1 | binding | competition with immobilised ligand | 1 µM | 100 |
| COc1ccnn2ncc(-c3ccnc(N(C)C)n3)c12 | binding | – | 1 µM | 85 |
| CNCc1ccccc1-c1csc([C@H](C)Nc2nc(C)nc3cc(OC)c(OC)cc23)c1 | cell-free assay | competition with immobilised ligand | 1 µM | 100 |
| FC(F)(F)Oc1cccc(-c2cnc3ccc(-c4ccncc4)nn23)c1 | binding | competition with immobilised ligand | 5 µM | 70 |
| C[C@@H]1CCN(c2nccc(-c3cnn4ncccc34)n2)C1 | binding | – | 1 µM | 98 |
| Cc1noc([C@H]2C[C@@H](c3ccc(C(F)(F)F)cc3)CN(C(=O)N3CCS(=O)(=O)C3)C2)n1 | cell-free assay | competition with immobilised ligand | 1 µM | 100 |
| O=C(NCCCN1CCOCC1)c1ccc(Nc2nccc(-c3cc4ccccc4s3)n2)cc1 | binding | competition with immobilised ligand | 1 µM | 100 |
| N[C@@H]1CCN(c2nccc(-c3cnn4ncccc34)n2)C1 | binding | – | 1 µM | 92 |
| O=C(Nc1cccnn1)N1CC(C/C=C/c2cncc(Oc3ccc(C(F)(F)F)cn3)n2)C1 | cell-free assay | competition with immobilised ligand | 1 µM | 82 |
| C=CC(=O)N1CCC(C(=O)NCC(=O)N2CCN(c3nc(-c4cnc(N)nc4C(F)F)nc(N4CCOCC4)n3)CC2)CC1 | binding | competition with immobilised ligand | 1 µM | 75 |
| O=C(c1ccc(Nc2ncc(Cl)c(-c3cc4ccccc4s3)n2)cc1)N1CCC(N2CCCC2)CC1 | binding | competition with immobilised ligand | 1 µM | 100 |
| COc1cnc(Nc2cccc(S(N)(=O)=O)c2)nc1N1CCN(c2ccccc2)CC1 | binding | competition with immobilised ligand | 1 µM | 65 |
| c1cncc(-c2cccc(Nc3nccc(NC4CCCCC4)n3)c2)c1 | binding | competition with immobilised ligand | 10 µM | 30 |
| CN(C)c1ncc(F)c(-c2cnn3ncccc23)n1 | binding | – | 1 µM | 95 |
| COCCOc1nc(-c2ccc(Cl)nc2)nc2c1CN(C(=O)c1ncn3ccccc13)CC2 | cell-free assay | competition with immobilised ligand | 0.1 µM | 86 |
| O=C(NCC1CCOCC1)c1n[nH]cc1NC(=O)c1c(F)cccc1F | binding | competition with immobilised ligand | 1 µM | 68 |
| O=C(O)[C@H]1[C@H](Cn2nnc3ccccc3c2=O)CC[C@@H]1C(=O)c1ccc(OCCC2CCOCC2)cc1 | cell-free assay | competition with immobilised ligand | 1 µM | 79 |
| F[C@@H]1CCN(c2nccc(-c3cnn4ncccc34)n2)C1 | binding | – | 1 µM | 100 |
| C[C@@H](c1ccc(-n2cnc3c(N)ncnc32)cc1)N1CCc2nn(C)c(Cc3ccccc3)c2C1=O | binding | competition with immobilised ligand | 0.1 µM | 100 |
